HCT116 bCat-KO – beta-catenin-lacking colon tumor cell growth suppression; HCT116 beta-catenin knockout viability, CellTiter-Glo, 60 h; hits give low values; viability, % at 10 µM; 140,000 tested, 1.5% active;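 active = viability at or under a set limit, the compound median less 4 SD, cut at about 6% in these data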;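 note: 0% = Hyamine 1622 control at 20 µM and 100% = untreated cell control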
HCT116 PTEN-null – growth suppressors of cells with PTEN tumor suppressor deletion. viability, % at 10 µM. 140,000 tested, 1.2% active. HCT116 PTEN-null viability, CellTiter-Glo, 60 h; hits give low values. AID 827;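 active = viability at or below a set limit, 4 SD under the median of all tested compounds, cut at about 3.7% in these data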;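 note: PTEN knockout HCT116 line with beta catenin targeted HCT116 as companion control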
HUVEC prolif 384 – human endothelial cell proliferation inhibition; HUVEC proliferation, CellTiter-Glo luminescence, 72 h; hits give low values; viability, % at 10 µM (by protocol); 86,000 tested, 1.1% active;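 active = viability at or below 30%; inactive = viability above 30%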;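 note: 100% = median luminescence of DMSO-only cell control wells on each plate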
Lung fibro prol – blocks proliferation of human lung fibroblasts | LL 47 human lung fibroblast viability, ATP luminescence; hits give low values | viability, % at 10 µM | 85,000 tested, 1.1% active | AID 719;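 active = viability at or below 50% in the single dose screen; inactive = viability above 50%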;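 note: compound exposure lasted 72 h before the ATP readout; 100% = median luminescence of untreated cell-only wells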
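Test system: LL 47 human lung fibroblasts / Incubation: 72 h compound exposure at 37 °C after overnight plating / Technique: luminescent ATP detection, CellTiter-Glo / Compound dosing: 0.1% DMSO in all compound wells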
H69AR inhibit – blocks growth of human H69AR lung tumor cells; H69AR lung tumor viability, ATP luminescence, 72 h; hits give low values; viability, % at 10 µM; 85,000 tested, 6% active; AID 598;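 active = viability at or below 40%; inactive = viability above 40%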;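 note: multidrug resistant small cell line overexpressing MRP-1 efflux transporter; 100% = mean luminescence of untreated control wells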
* marks the source's active call; other numbers are inactive results; x = no result given. This excerpt belongs to a sample that is enriched for hits.

SMILES	HCT116 bCat-KO	HCT116 PTEN-null	HUVEC prolif 384	Lung fibro prol	H69AR inhibit
Cc1ccc(-c2[nH]c3ccccc3c2SCCNC(=O)c2ccc(S(=O)(=O)N3CCOCC3)cc2)cc1	0.8*	0.8*	x	x	x
Cc1cc(C)cc(NS(=O)(=O)c2ccc(NC(=O)C3CCCCC3C(=O)O)cc2)c1 (stereo not drawn)	95.6	94.7	x	x	x
O=C(CNS(=O)(=O)c1ccc(F)cc1)N1CCN(c2ccccc2)CC1	96.8	97.4	105.7	98.1	106.8
COc1ccccc1C1C=C(c2ccc(C)cc2)Nc2nnnn21 (stereo not drawn)	90.6	82.6	76.6	84.6	18.5*
COc1ccc(OC)c(N=CC2=C(O)CC(C)(C)CC2=O)c1	87.7	86.3	95.7	97.0	93.9
CCN(Cc1nc2ccccc2c(=O)[nH]1)Cc1nc2cc(OC)c(OC)cc2c(=O)[nH]1	97.1	99.7	92.9	103.3	14.7*
COc1cccc2sc(NC(=O)c3ccc(Br)s3)nc12	9.8	5.9	x	x	x
O=C(CN1CCCC1)Nc1ccc(-c2nc3cc(NC(=O)CN4CCCC4)ccc3o2)cc1	2.4*	3.7*	65.0	23.4*	47.4
Cc1nc(N2CCN(C)CC2)c2c(C)c(C(=O)Nc3ccc(C)c(F)c3)sc2n1	10.8	9.6	3.7*	43.5*	49.1
COC(=O)c1ccc2c(c1)C(C)(C)C(/C=C/c1ccc(O)cc1)=[N+]2C	1.9*	1.7*	x	x	x
N=c1c(-c2nc3ccccc3[nH]2)cc(C(=O)c2cccs2)nn1-c1ccccc1	46.9	54.1	69.7	85.8	5.4*
Cc1cc(NC(=O)c2cnn3c(C(F)(F)F)cc(-c4ccccc4)nc23)no1	77.6	70.6	89.2	94.4	37.9*
O=c1c(Cl)nc2cc(Cl)ccc2n1CCNc1ncc(C(F)(F)F)cc1Cl	1.4*	1.2*	x	x	x
COc1cc(Br)cc2cc(C(=O)OC3CCN(C)CC3)c(=O)oc12	x	x	94.9	101.4	35.8*
COc1cccc(CN2CCC(N(CCc3ccccc3)Cc3ccccc3)CC2)c1OC	11.5	8.9	x	x	x
O=C(Nc1cccc(Cl)c1)N(Cc1nc2ccccc2c(=O)[nH]1)Cc1cccs1	48.9	38.8	x	x	x
CCN(Cc1ccccc1)c1ccc(/C=N/NS(=O)(=O)c2cccc([N+](=O)[O-])c2)cc1	83.7	98.8	x	x	x
CCCCN(CCCC)C(=O)c1ccccc1NC(=O)CN1C(=O)c2ccccc2C1=O	101.0	112.7	92.0	98.5	90.9
C/C(=N\NC(=O)C(C)Oc1ccc([N+](=O)[O-])cc1)c1ccccn1 (stereo not drawn)	4.6*	6.4	x	x	x
CC1CCN(c2nc(Cl)nc(Nc3ccc([N+](=O)[O-])cc3)n2)CC1	2.2*	13.4	x	x	x
O=c1c2ccccc2nnn1CSc1nnc(COc2ccc(Cl)cc2)n1Cc1ccco1	91.0	64.5	75.7	85.7	70.7
CCn1cc(C(=O)NCc2ccc3c(c2)OCO3)c(=O)c2cc(F)c(N3CCN(C)CC3)cc21	2.5*	2.3*	79.1	92.5	21.0*
Cc1cc(C)cc(OCC(=O)N2N=C(c3cccnc3)CC2(O)C(F)(F)F)c1 (stereo not drawn)	87.1	85.5	x	x	x
COC(=O)CC/C(O)=C1\C(=O)CC(C)(C)CC1=Nc1ccccc1OC	104.1	85.4	93.3	94.4	28.6*
Cc1cc(C)cc(N=Cc2ccc([N+](=O)[O-])s2)c1	1.9*	1.8*	x	x	x
SMILES	HCT116 bCat-KO	HCT116 PTEN-null	HUVEC prolif 384	Lung fibro prol	H69AR inhibit
Cn1c(CCNC(=O)c2ccc(Cl)cc2)n[nH]c1=S	90.3	95.4	x	x	x
O=C(CSc1nnc2n1CCCN2C(=S)Nc1ccc(Cl)cc1)c1ccccc1	62.8	64.2	43.7	66.5	26.1*
CCc1ccc(-c2nc(CN3CCC(C(=O)N4CCN(c5ccccn5)CC4)CC3)c(C)o2)cc1	1.9*	1.1*	31.3	95.5	38.7*
Clc1ccc(Cn2cc(/C=N/n3cnnc3)c3ccccc32)c(Cl)c1	84.2	86.2	13.1*	76.2	74.6
Cn1c(O)c(C2=c3ccccc3=NC2=O)sc1=Nc1ccc(Cl)cc1	45.7	49.7	67.9	75.7	39.8*
CCCCCCc1nc2ccccc2c(=O)n1NC(=O)c1c(O)c2cccc3c2n(c1=O)CCC3	54.6	57.4	102.0	89.8	24.8*
Cc1cc(NC(=O)CSc2nc3ccccc3c(=O)n2-c2ccccc2)no1	98.6	91.2	x	x	x
Cc1ccc(-c2cc(-c3ccccc3O)nc(N/N=C/c3cccnc3)n2)cc1	4.0*	2.9*	x	x	x
CC(C)c1ccc(C(=O)NC2=NCCS2)cc1	100.8	103.0	x	x	x
CCc1nc(SCc2nc3ccccc3[nH]2)c2oc3ccccc3c2n1	68.7	47.5	79.2	90.0	39.7*
CN=C1CC(SC)=C1c1ccc(C)cc1	90.7	114.0	61.2	33.3*	38.5*
c1ccc(CNc2nc3ccccc3[nH]2)cc1	78.3	73.1	85.6	95.9	78.3
CCCCN(CC)c1nc(N)c(C#N)c(CC#N)c1C#N	85.9	83.3	77.6	96.5	88.9
CCN(CC)c1ccc(N=Cc2ccccc2[N+](=O)[O-])cc1	46.4	52.6	x	x	x
Cc1ccc(-c2nn(CC(=O)NCc3ccco3)c(=O)c3ccccc23)cc1	5.2*	6.9	81.4	62.7	21.9*
COCCn1c(=NC(=O)c2ccc(S(=O)(=O)N3CCc4ccccc4C3)cc2)sc2cc(S(N)(=O)=O)ccc21	68.6	80.4	x	x	x
Cc1ccc(-c2nn(-c3ccccc3)c3[nH]c(=O)c(CNCc4ccccc4)cc23)cc1	3.5*	13.4	4.8*	72.4	92.4
CCOc1ccc(NC(=O)c2ccccc2OCC(=O)c2ccccc2)cc1	84.2	80.3	x	x	x
CC(=O)[C@@]1(O)CC[C@H]2[C@@H]3C[C@H](C)C4=CC(=O)CC[C@]4(C)[C@H]3CC[C@@]21C	62.8	74.0	94.1	87.2	6.9*
CCN(CC)CCNC(=O)c1c(C)n(-c2ccccc2)c2cc(Br)c(OC)cc12	6.2	14.0	6.1*	56.0	25.4*
CC1CN(S(=O)(=O)c2ccc(NC(=O)c3cc(-c4ccccc4O)n[nH]3)cc2)CC(C)O1 (stereo not drawn)	16.9	8.4	55.3	73.9	11.6*
Cc1ccc(C)c(Cn2c(=O)n(CCC(=O)NCc3ccco3)c(=O)c3ccccc32)c1	63.0	57.9	48.4	76.3	51.8
CC1=CC(=O)c2ccccc2C1=O	43.9	41.3	x	x	x
Cc1oc(CC(C)C)c(CN)c1C(=O)O	88.1	93.3	x	x	x
Cc1ccc(NC(=O)CSCCc2ccccn2)nc1	98.0	98.5	101.1	94.7	92.3
CCCSc1nc(O)c(C(c2ccc(OC)c(O)c2)c2c(O)nc(SCCC)n(C)c2=O)c(=O)n1C	92.5	91.6	x	x	x
Cc1csc2ncc(C(=O)NC(C)c3ccccc3)c(=O)n12 (stereo not drawn)	98.6	89.6	x	x	x
C=CCN1C(=O)/C(=C/c2ccc(N(C)C)cc2)S/C1=N\c1nnc(CC)s1	76.1	73.4	63.3	86.5	26.4*
CC1(C)C2CCC1(C)C1(C2)NC(=O)c2ccccc2O1 (stereo not drawn)	81.6	90.6	x	x	x

High-throughput results (PubChem)
